# Source: PubChem BioAssay
# FN deposit inh = fibronectin deposition inhibition | AH1F fibroblasts, Alexa488-fibronectin deposition fluorescence, overnight | inhibition, % at 12.6 µM | actives 0.086% (n = 350,000) | AID 743247;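 active = mean inhibition across replicates of 30% or more, regardless of how many single replicates reach that level; inconclusive = mean under 30% yet at least half of replicates reach 30%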;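 note: positive control wells lacked labelled fibronectin entirely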
#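 Assay system: AH1F fibroblast monolayer, labelled fibronectin deposition. Amount: 10000 cells per well. Also added: labelled fibronectin 24 nM. Compound: single-point pinned compound. Incubation: cell attachment 1 h, compound and FN exposure overnight. Detection: fluorescence after three HBSS washes, excitation 485 nm, emission 525 nm. Read-out: inhibition of fibronectin deposition signal.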
# EWS-Fli inh = blocks EWS/Fli oncoprotein-driven transcription; A673 NR0B1-luciferase reporter, viability-normalised; inhibition, % at 12.6 µM; actives 0.67% (n = 350,000);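 active = mean inhibition of at least 50% after viability correction, with every replicate also passing that limit; inconclusive = mean reaches 50% but only one of two replicates passes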;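 note: firefly luciferase signal divided by Alamar Blue viability fluorescence both relative to DMSO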
# MLL AF4-AF9 inh = MLL-AF4/AF9 protein interaction inhibition; P42568; AlphaScreen, biotin-AF4 peptide binding to FLAG-AF9; inhibition, % at 10 µM; actives 0.47% (n = 350,000);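 active = every replicate reaching a set inhibition limit, whatever the replicate mean, cut at about 25% in these data; inconclusive = mean inhibition reaches that limit but some replicates miss it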;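 note: 0% = plate neutral control median and 100% = total signal loss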
# Target sequence (P42568 whole entry, looked up): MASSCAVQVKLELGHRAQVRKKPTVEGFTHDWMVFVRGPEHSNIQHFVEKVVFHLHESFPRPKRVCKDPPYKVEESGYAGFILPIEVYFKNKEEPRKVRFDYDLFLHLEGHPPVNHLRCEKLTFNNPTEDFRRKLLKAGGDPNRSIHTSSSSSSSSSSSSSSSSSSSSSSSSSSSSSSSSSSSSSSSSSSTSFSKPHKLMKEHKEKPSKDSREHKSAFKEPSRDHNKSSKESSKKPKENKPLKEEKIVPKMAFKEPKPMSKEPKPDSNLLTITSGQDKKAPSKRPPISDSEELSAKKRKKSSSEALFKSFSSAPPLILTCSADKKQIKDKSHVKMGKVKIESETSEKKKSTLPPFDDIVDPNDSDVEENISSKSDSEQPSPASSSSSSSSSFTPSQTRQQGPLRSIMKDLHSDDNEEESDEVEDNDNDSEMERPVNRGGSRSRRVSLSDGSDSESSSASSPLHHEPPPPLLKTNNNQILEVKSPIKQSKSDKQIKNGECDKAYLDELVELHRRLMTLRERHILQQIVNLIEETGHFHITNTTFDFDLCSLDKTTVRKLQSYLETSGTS
# Env fusion inh = HIV envelope-mediated fusion inhibition; HeLa-JRFL Env/CEM21 cell fusion, luciferase; inhibition, % at 12.3 µM; actives 1.1% (n = 360,000); AID 651610;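 active = mean replicate inhibition score of at least 50 and every replicate individually at or above 50; inconclusive = only one of the two criteria met; inactive = mean below 50 and not all replicates reaching 50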;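 note: 0% = plate neutral controls and 100% = maraviroc near 300 nM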
# PAX8 reporter = inhibitors of PAX8 transcriptional activity in RMG-I cells. RMG-I TPO-luciferase reporter, SteadyGlo, 24 h. inhibition, % at 12.6 µM. actives 1.2% (n = 360,000);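 active = mean replicate inhibition at least 60% with every replicate also reaching 60%; inconclusive = only one of the two criteria is met; inactive = mean below 60% and not all replicates reaching 60%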;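 note: luciferase light reporting Pax8 driven TPO promoter activity; plate controls were median of neutral control wells for no effect and mitoxantrone controls for full effect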
# N-glyco inh = blocks N-linked glycosylation in D54 reporter cells | reporter increase, % at 12.5 µM | D54 ERlucT glycosylation luciferase reporter, 24 h; percent of 100 nM tunicamycin response | actives 0.23% (n = 360,000) | AID 588692;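 active = mean luciferase reporter signal, scaled so untreated is 0 and the glycosylation-blocking control 100, at or above a set limit in every replicate; inconclusive = mean reaches the limit but not every replicate does; inactive = mean below the limit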;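 note: luciferase carries N-glycosylation sites so blocking glycosylation raises the light; 0% = median of neutral control wells and 100% = median of 100 nM tunicamycin wells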
# Starred values were filed as active, the others as inactive; ? = inconclusive; nt = no result given; ! = not active in a repeat; [ ] = another dose, or the depositor's remark. Only some compounds are listed: those with a hit (about 2.5% of all), similar ones and a draw of the others.
SMILES,FN deposit inh,EWS-Fli inh,MLL AF4-AF9 inh,Env fusion inh,PAX8 reporter,N-glyco inh
C[C@H]1CN([C@@H](C)CO)C(=O)c2cc(NC(=O)C3CCCCC3)ccc2O[C@@H]1CN(C)Cc1ccncc1,nt,0,-1,55*[16.7 µM],-3,nt
C[n+]1c(-c2ccccc2)cc2c(=Cc3ccc([N+](=O)[O-])cc3)c3ccccc3n21,3,5,61*,-369,74*,-2
CCCCCCC(=O)N(O)C1CC(=O)N(c2ccc(C)cc2)C1=O (stereo not drawn),5,nt,nt,?,9,38*
C[C@@H]1CN([C@@H](C)CO)C(=O)c2cc(C#CCN(C)C)cnc2O[C@H]1CN(C)Cc1ccccc1,0,3,4,17[16.7 µM],nt,nt
C[C@H](CO)N1C[C@H](C)[C@H](CN(C)Cc2cccc(F)c2)OCc2ccccc2-c2c(n(C)c3ccccc23)C1=O,1,-16,nt,nt,-5,nt
COc1cc(/C=C/C(=O)c2ccc3c(c2)OCCO3)cc(Br)c1OCC(=O)N(C)C,-9,61*,-10,-6,7,-13
COc1ccc(S(=O)(=O)Nc2cccc3c2O[C@H](CN(C)S(=O)(=O)c2c(C)noc2C)[C@H](C)CN([C@@H](C)CO)C3=O)cc1,nt,-2,-3,nt,nt,nt
CNC(=O)C[C@H]1CC[C@@H]2[C@H](COC[C@@H](O)CN2Cc2ccncc2)O1,-1,0,-5,nt,-14,nt
Cc1nc(N2CCN(c3ccccc3)CC2)nc2c1C(=O)CC(c1ccccc1)C2 (stereo not drawn),-12,nt,nt,64*,nt,-5
Oc1ccc2c(c1)OCC1(O)Cc3cc(O)c(O)cc3C21 (stereo not drawn),nt,18,26*,nt,nt,0
c1ccc(CN(Cc2ccccc2)C(c2ccnc3ccccc23)c2nnnn2-c2ccc3c(c2)OCCO3)cc1 (stereo not drawn),22,-10,-1,22,25,nt
COc1ccc2c3c([nH]c2c1)[C@H](CO)N(C(=O)c1ccccn1)CC31CN(C(=O)C2CC2)C1,nt,-6,3,nt,-3,nt
COc1ccc(NC(=O)Nc2ccc3c(c2)CC(=O)N([C@@H](C)CO)C[C@H](C)[C@H](CN(C)Cc2ccc(Oc4ccccc4)cc2)O3)cc1,nt,-4,-1,10[16.7 µM],-13,nt
C[C@@H]1CN([C@H](C)CO)C(=O)c2cccc(NC(=O)C3CC3)c2O[C@H]1CN(C)C(=O)Nc1ccc2c(c1)OCO2,nt,-6,-11,6[16.7 µM],nt,nt
C[C@H](CO)N1C[C@H](C)[C@H](CN(C)S(=O)(=O)c2cccs2)OCCCC[C@H](C)Oc2ccc(NC(=O)CCC(F)(F)F)cc2C1=O,nt,5,0,5[16.7 µM],14,nt
O=C(C[C@@H]1C[C@H]2c3cc(NS(=O)(=O)c4ccc(F)cc4)ccc3O[C@H]2[C@H](CO)O1)NCc1ccc(Cl)cc1,-20,-15,4,-83[16.7 µM],78*,nt
C[C@@H]1CN([C@H](C)CO)C(=O)c2cc(NC(=O)C3CCCCC3)ccc2O[C@@H]1CN(C)S(C)(=O)=O,nt,3,-2,-7[16.7 µM],-5,nt
C[C@@H]1CCCCO[C@@H](CN(C)C(=O)NC2CCCCC2)[C@H](C)CN([C@H](C)CO)C(=O)c2cc(NC(=O)Nc3ccc(F)cc3)ccc2O1,2,10,-1,-7[16.7 µM],74*,nt
COc1ccc(CNC(=S)Nc2ccc3nc(N4CCN(C)CC4)cc(C)c3c2)cc1,6,12,26*,-2,17,-1
CCC(=O)Nc1ccc2c(c1)OC[C@H](C)N(Cc1cccnc1)C[C@H](C)[C@H](OC)CN(C)C2=O,-8,4,-26,nt,-14,nt
C[C@H](CO)N1C[C@H](C)[C@@H](CN(C)Cc2ccc(C(=O)Nc3ccccc3N)cc2)Oc2c(NS(=O)(=O)c3ccccc3)cccc2C1=O,nt,-7,1,nt,6,nt
Cc1cc(C(=O)Nc2cccc3c2O[C@H](CN(C)C(=O)Nc2ccc(F)cc2)[C@@H](C)CN([C@@H](C)CO)C3=O)n(C)n1,nt,0,-2,nt,-5,nt
C[C@H]1CN([C@@H](C)CO)S(=O)(=O)c2ccc(-c3ccc(F)cc3)cc2O[C@H]1CN(C)Cc1cccc(F)c1,nt,-13,nt,62*[16.7 µM],nt,nt
O=C(C[C@H]1C=C[C@H](NC(=O)C2CCC2)[C@@H](CO)O1)NC1CCC1,nt,-7,-1,20[16.7 µM],-12,nt
CN(C)CC(=O)N1CCCCN2[C@H](CO)[C@H](c3ccc(/C=C/c4ccccc4)cc3)[C@H]2C1,nt,16,3,nt,78*,nt
SMILES,FN deposit inh,EWS-Fli inh,MLL AF4-AF9 inh,Env fusion inh,PAX8 reporter,N-glyco inh
CC1(Cc2ccccc2OC(F)(F)F)C(=O)Nc2cc(-c3ccccc3Cl)ccc21 (stereo not drawn),3,5,5,56*,10,-2
CC(=O)Nc1ccc2c(CSc3nnc(-c4cccnc4)n3-c3ccc(C)cc3C)cc(=O)oc2c1,-2,nt,nt,0,1,0
COc1ccccc1C#Cc1ccc([C@H]2[C@@H](C#N)N(C(=O)C3CCC3)[C@H]2CO)cc1,13,-17,3,-1[16.7 µM],64*,nt
C[C@H](CO)N1C[C@H](C)[C@H](CN(C)C)OCCCC[C@H](C)Oc2ccc(NC(=O)Cc3ccccc3)cc2C1=O,nt,-8,-4,-21[16.7 µM],-8,nt
Cc1nc(N/N=C/c2cccc(F)c2)cc(N2CCOCC2)n1,10,2,-5,5,-2,-7
CC(C)CN1CCN(C(=O)COC(=O)c2ccc(S(C)(=O)=O)c([N+](=O)[O-])c2)CC1,3,34,-13,33,112*,-12
CCC(C)(C)n1nnnc1C(c1ccc(C)cc1)N1CCCC1 (stereo not drawn),nt,1,6,nt,nt,1
O=CNc1cc(-c2cccc(F)c2)cn2c(-c3ccc(F)c(Cl)c3)cnc12,-3,7,-3,4,38,2
CCc1nc2c(OCc3ccc(F)cc3)cccn2c1N(C)C(=O)c1ccco1,-3,0,2,-1,-18,0
CCOC(=O)N=Nc1c2ccccc2c2nc3no[nH]c3nc12,nt,54*,1,76*,87*,-17
Cc1ccc(C)c(CNc2ccc(S(=O)(=O)N3CCCCC3)cc2)c1,-12,18,0,76*,33,-2
O=C(C[C@@H]1CC[C@@H](NC(=O)C2CC2)[C@H](CO)O1)NCc1ccccc1Cl,-2,-2,0,0[16.7 µM],1,nt
Cc1cc(C2=NNC(=NC3CC3)SC2)c(C)n1-c1ccccc1F,nt,94*,4,56*,102*,-20
O=C(NCCC1=CCCCC1)c1coc(=O)c(Br)c1,nt,nt,nt,-408,nt,4
O=C(NCCc1ccccc1)c1coc(=O)c(Br)c1,1,23,-6,-194,65*,22
O=C(Nc1ccc(Oc2ccc(NC(=O)Nc3ccc([N+](=O)[O-])cc3)cc2)cc1)Nc1ccc([N+](=O)[O-])cc1,1,33,2,60*,7,-15
